# Experimental data reported in ChEMBL document CHEMBL4334439, “Discovery, Optimization, and Target Identification of Novel Potent Broad-Spectrum Antiviral Inhibitors” (J Med Chem, 2019).
# What was measured:
# [1] = Selectivity index, ratio of CC50 for human Huh7.5.1 cells to EC50 for EGFP-fused HCV JFH-1 harboring K78E/E2-G451R/NS3-M260K/NS5A-T462I mutant infected in human Huh7.5.1 cells; assay type: toxicity, cell-based; conditions: read-out: Ratio CC50/EC50
# [2] = Cytotoxicity against human Huh7.5.1 cells assessed as decrease in cell viability after 48 hrs by WST1 assay; assay type: cell-based
# How it was run: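 Cells seeded at 1 × 10^4 per well and cultured overnight at 37 °C, then incubated 48 h with serially diluted compounds. Viability read with WST-1 reagent as absorbance at OD450/OD630.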
# Hepatitis C virus [3] = assay: Antiviral activity against GFP-fused HCV JFH-1 harboring K78E/E2-G451R/NS3-M260K/NS5A-T462I mutant infected in human Huh7.5.1 cells assessed as reduction in viral infection at 10 uM preincubated for 2 hrs followed by viral infection and measured after 48 hrs by epifluorescence microscopic analysis relative to control; assay type: functional, Hepacivirus hominis; set-up: scale not given: the % may be the effect or the level left
# How it was run: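 Primary screen at 10 μM. Huh7.5.1 cells were pretreated 2 h, then infected with GFP-HCV (MOI 1). GFP intensity was checked by fluorescence microscopy at 48 h. Hits needed over 50% fluorescence decay before dose-response retesting.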
# Hepatitis C virus [4] = assay: Antiviral activity against EGFP-fused HCV JFH-1 harboring K78E/E2-G451R/NS3-M260K/NS5A-T462I mutant infected in human Huh7.5.1 cells assessed as reduction in viral RNA level after 2 days by qRT-PCR analysis; assay type: functional, organism-based, Hepacivirus hominis; conditions: JFH-1, Huh-7.5.1, 48 h
# How it was run: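 Huh7.5.1 cells at 1×10^4/well, grown overnight at 37 °C. HCVcc was mixed with serially diluted compound (top 30 or 6 μM), given alone or with the named drug, and added to the cells. Viral RNA was read by qRT-PCR after 2 days. EC50 is the concentration giving 50% RNA reduction.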
# [5] = Inhibition of C-terminal 6-His tagged recombinant human DHODH N-terminal domain delta29 mutant expressed in Escherichia coli BL21(DE3) using dihydroorotate as substrate measured every 30 secs for 6 mins by DCIP dye based assay
# How it was run: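 Enzyme purified by HisTrap then size exclusion. Reaction started with 500 μM dihydroorotate. DCIP decrease read at 600 nm. Inhibition = (1 − Vi/V0) × 100. IC50 from 8–9 concentrations in triplicate by sigmoidal fit.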
SMILES,selectivity ratio [1],CC50 at 48 h [2],Activity (Hepatitis C virus [3]),EC50 (Hepatitis C virus [4]),IC50 [5]
Cc1c(-c2ccc(-c3ccc(SC(F)(F)F)cc3)cc2)[nH]c2cccc(F)c2c1=O,> 4,> 10000 nM,>50%,2330 nM,–
Cc1c(-c2ccc(OCCCN3CCOCC3)cc2)[nH]c2cccc(F)c2c1=O,> 4,> 100000 nM,>50%,28100 nM,–
CCNc1ccc(Oc2ccc(-c3[nH]c4cccc(F)c4c(=O)c3C)cc2F)cc1,> 58,> 10000 nM,>50%,170 nM,–
C#CCCC1(CCN(CC)c2ccc(Oc3ccc(-c4[nH]c5cccc(F)c5c(=O)c4C)cc3F)cc2)N=N1,–,–,>50%,8 nM,250 nM
Cc1c(-c2ccc(Cc3ccc(C(C)(O)C(F)(F)F)cc3)cc2)[nH]c2cccc(F)c2c1=O (stereo not drawn),> 23,> 2500 nM,>50%,110 nM,–
Cc1c(-c2ccc(Cc3ccc(N4CCCCC4)cc3)cc2)[nH]c2cccc(F)c2c1=O,> 5,> 10000 nM,>50%,1920 nM,–
CN=S(=O)(c1ccc(Cc2ccc(-c3[nH]c4cccc(F)c4c(=O)c3C)cc2)cc1)C(F)(F)F (stereo not drawn),> 2,> 10000 nM,>50%,5390 nM,–
Cc1c(-c2ccc(Cc3ccc(Cl)cc3)cc2)[nH]c2cccc(F)c2c1=O,> 2,> 10000 nM,>50%,4400 nM,–
Cc1c(-c2ccc(Cc3ccc(SC(F)(F)F)cc3)cc2)[nH]c2c(F)cccc2c1=O,> 3,> 5000 nM,>50%,1850 nM,–
CCN(CC)CCOc1ccc(-c2[nH]c3cccc(F)c3c(=O)c2C)cc1,> 4,> 100000 nM,>50%,25600 nM,–
Cc1c(-c2ccc(OCCN3CCCCC3)cc2)[nH]c2cccc(F)c2c1=O,> 6,> 100000 nM,>50%,16600 nM,–
Cc1c(-c2ccc(Oc3ccc(SC(F)(F)F)cc3)c(F)c2)[nH]c2cccc(F)c2c1=O,> 27,> 10000 nM,>50%,360 nM,–
Cc1c(-c2ccc(Cc3ccc(OCC(F)(F)F)cc3)cc2)[nH]c2cccc(F)c2c1=O,> 6,> 5000 nM,>50%,840 nM,–
Cc1c(-c2ccc(COc3ccc(SC(F)(F)F)cc3)cc2)[nH]c2cccc(F)c2c1=O,> 6,> 10000 nM,>50%,1590 nM,–
Cc1c(-c2ccc(Cc3ccc(C(C)(C)C)cc3)cc2)[nH]c2cccc(F)c2c1=O,> 17,> 5000 nM,>50%,290 nM,–
CCN(C)c1ccc(Oc2ccc(-c3[nH]c4cccc(F)c4c(=O)c3C)cc2F)cc1,> 42,> 10000 nM,>50%,240 nM,–
CCCN(CC)c1ccc(Oc2ccc(-c3[nH]c4cccc(F)c4c(=O)c3C)cc2F)cc1,> 151,> 10000 nM,>50%,66 nM,–
C#CCCC1(CCN(CC)c2ccc(Oc3ccc(-c4nc5cccc(F)c5c(OC)c4C)cc3F)cc2)N=N1,–,–,>50%,> 5000 nM,1030 nM

SMILES,selectivity ratio [1],CC50 at 48 h [2],Activity (Hepatitis C virus [3]),EC50 (Hepatitis C virus [4]),IC50 [5]
Cc1c(-c2ccc(Oc3ccc(N4CCCC4)cc3)c(F)c2)[nH]c2cccc(F)c2c1=O,> 285,> 10000 nM,>50%,35 nM,–
Cc1c(-c2ccc(Cc3ccc(S(=O)(=O)C(F)(F)F)cc3)cc2)[nH]c2cccc(F)c2c1=O,> 2,> 2500 nM,>50%,1760 nM,–
Cc1c(-c2ccc(Oc3ccc(N4CCNCC4)cc3)c(F)c2)[nH]c2cccc(F)c2c1=O,> 4,> 10000 nM,>50%,2570 nM,–
Cc1c(-c2ccc(Cc3ccc(S(=N)(=O)C(F)(F)F)cc3)cc2)[nH]c2cccc(F)c2c1=O (stereo not drawn),> 7,> 10000 nM,>50%,1420 nM,–
Cc1c(-c2ccc(Oc3ccc(N(C)C)cc3)c(F)c2)[nH]c2cccc(F)c2c1=O,> 10,> 10000 nM,>50%,1050 nM,–
Cc1c(-c2ccc(CNC(=O)c3ccc(SC(F)(F)F)cc3)cc2)[nH]c2cccc(F)c2c1=O,> 5,> 50000 nM,>50%,11000 nM,–
Cc1c(-c2ccc(Cc3ccc(SC(F)(F)F)cc3)cc2)[nH]c2cccc(F)c2c1=O,> 27,> 10000 nM,>50%,360 to 1560 nM,–
Cc1c(-c2ccc(Cc3ccc(C(O)C(F)(F)F)cc3)cc2)[nH]c2cccc(F)c2c1=O (stereo not drawn),> 3,> 10000 nM,>50%,3490 nM,–
Cc1c(-c2ccc(Oc3ccc(N4CCCCC4)cc3)c(F)c2)[nH]c2cccc(F)c2c1=O,> 100,> 10000 nM,>50%,100 nM,–
Cc1c(-c2ccc(Cc3ccc(OC(F)(F)F)cc3)cc2)[nH]c2cccc(F)c2c1=O,> 6,> 10000 nM,>50%,360 to 1560 nM,–
Cc1c(-c2ccc(Cc3ccc(OC(F)F)cc3)cc2)[nH]c2cccc(F)c2c1=O,> 5,> 5000 nM,>50%,1010 nM,–
Cc1c(-c2ccc(Cc3ccc(N4CCOCC4)cc3)cc2)[nH]c2cccc(F)c2c1=O,> 3,> 10000 nM,>50%,3650 nM,–
Cc1c(-c2ccc(Cc3ccc([S+]([O-])C(F)(F)F)cc3)cc2)[nH]c2cccc(F)c2c1=O (stereo not drawn),> 7,> 5000 nM,>50%,760 nM,–
COc1ccc(Cc2ccc(-c3[nH]c4cccc(F)c4c(=O)c3C)cc2)cc1,> 5,> 10000 nM,>50%,2170 nM,–
Cc1c(-c2ccc(Cc3ccc(SC(F)(F)F)cc3)cc2)[nH]c2ccc(F)cc2c1=O,> 4,> 10000 nM,>50%,2480 nM,–
Cc1c(-c2ccc(Cc3ccc(SC(F)(F)F)cc3)cc2)[nH]c2cc(F)ccc2c1=O,> 5,> 5000 nM,>50%,970 nM,–
Cc1c(-c2ccc(Cc3ccc(S(F)(F)(F)(F)F)cc3)cc2)[nH]c2cccc(F)c2c1=O,> 7,> 5000 nM,>50%,730 nM,–
